Measured values of several laboratories.
Compare with care: the assays were run in different laboratories.
Medium: plasma

| SMILES | host | route | dose | setting | quantity | value |
| --- | --- | --- | --- | --- | --- | --- |
| Cc1ccc(C(=O)N(CCCN)[C@@H](c2oc3cc(Cl)ccc3c(=O)c2Cc2ccccc2)C(C)C)cc1 | human | intravenous | 4 mg/m² | single dose, patients, infusion | AUC | 5.16 µg·h/mL |
| COc1ccc([C@@H]2CN(C(=O)[C@@H](O)CO)C[C@@]2(C)[C@@H](C)O)cc1OC1CN(c2ccc(C)cn2)C1 | human | oral | 40 mg | single dose, healthy volunteers | AUC(0-t) | 7.65 µg·h/mL |
| COc1cc(C(=O)NC2CCN(C)CC2)c(F)cc1Nc1ncc(C(F)(F)F)c(Oc2cccc3c2C(=O)N(C)C3)n1 | human | oral | 10 mg | multiple doses, once daily, steady state, patients | AUC | 0.816 µM·h |
| Cn1cc(-c2ccc(S(=O)(=O)[C@@H]3C[C@@H](C(=O)NC4(C#N)CC4)N(C(=O)C4(C(F)(F)F)CC4)C3)c(C(F)(F)F)c2)cn1 | human | oral | 300 mg | single dose, fasted, healthy volunteers | AUC(0-inf) | 21 µg·h/mL |
| CCc1nc2c(C)cc(N3CCN(CC(=O)N4CC(O)C4)CC3)cn2c1N(C)c1nc(-c2ccc(F)cc2)c(C#N)s1 | human | oral | 150 mg | single dose, fed, healthy volunteers | AUC(0-inf) | 6.7 µg·h/mL |
| CC(C)(O)c1ccccc1-c1ccc2[nH]c(/C=C/c3ccc(C(F)(F)F)cc3)nc2c1 | male human | oral | 2 mg | single dose, fasted | AUC(0-t) | 0.0947 µg·h/mL |
| CO[C@H]1CC[C@H](N2C(=O)CNc3ncc(-c4ccc(C(C)(C)O)nc4)nc32)CC1 | human | oral | 60 mg | multiple doses, patients | AUC(0-t) | 2.95 µg·h/mL |
| Cn1c(=O)oc2ccc(-c3ccc(C[C@@H](C#N)NC(=O)[C@@H]4CNCCCO4)cc3)cc21 | male human | oral | 50 mg | single dose, healthy volunteers | AUC | 17.6 µM·h |
| CC(C)n1cc(C#N)c2cc(-n3cc(C(=O)O)cn3)ccc21 | human | oral | 200 mg | single dose, fasted, healthy volunteers | AUC(0-t) | 43.9 µg·h/mL |
